According to ChEMBL document CHEMBL4118097, “Selective Inhibitors of Dual Leucine Zipper Kinase (DLK, MAP3K12) with Activity in a Model of Alzheimer's Disease” (J Med Chem, 2017):
pIC50: −log10 of the molar value.

Columns and labels:
[1] = target: Muscarinic acetylcholine receptor M2 (Homo sapiens) (UniProt P08172); assay: Binding affinity to recombinant human M2 acetylcholine receptor at 10 uM relative to control
Summary of the method: (§1)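 Broad radioligand-binding and enzyme screening panel covering 42 targets (biogenic amine and neuropeptide receptors, ion channels, neurotransmitter transporters, acetylcholinesterase). Single test concentration of 10 μM. Results expressed as binding relative to control, with a hit defined as >50% of control.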

[2] = target: 5'-AMP-activated protein kinase catalytic subunit alpha-1 (Homo sapiens) (UniProt Q13131); assay: Inhibition of PRKAA1 (unknown origin) at 1 uM by FRET assay relative to control
[3] = target: Receptor tyrosine-protein kinase erbB-2 (Homo sapiens) (UniProt P04626); assay: Inhibition of recombinant His-tagged human ErbB2 cytoplasmic domain expressed in baculovirus expression system at 1 uM by FRET assay relative to control
Summary of the method: (§2)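 Single-point screen at 1 μM compound in a 220-kinase panel run by Life Technologies (SelectScreen). Z′-LYTE format: phosphorylation of a labeled peptide substrate read by FRET. Values are reported as percent inhibition.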

[4] = target: 5-hydroxytryptamine receptor 4 (Homo sapiens) (UniProt Q13639); assay: Binding affinity to 5HT4e receptor (unknown origin) receptor at 10 uM relative to control; summary of the method: as §1
[5] = target: Tyrosine-protein kinase receptor TYRO3 (Homo sapiens) (UniProt Q06418); assay: Inhibition of recombinant full length GST-tagged human Rse cytoplasmic domain (451 to 890 residues) expressed in baculovirus expression system at 1 uM by FRET assay relative to control
Summary of the method: (§3)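 Single-concentration screen at 1 μM in Life Technologies SelectScreen, across a 220-kinase panel. Z′-LYTE format measures phosphorylation of a labeled peptide by FRET. Results are reported as percent inhibition.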

[6] = target: Sodium-dependent dopamine transporter (Homo sapiens) (UniProt Q01959); assay: Binding affinity to recombinant human dopamine transporter at 10 uM relative to control; summary of the method: as §1
[7] = target: Tyrosine-protein kinase TXK (Homo sapiens) (UniProt P42681); assay: Inhibition of recombinant N-terminal GST-tagged human TXK (260 to 527 residues) expressed in baculovirus expression system at 1 uM by FRET assay relative to control; summary of the method: as §3
[8] = target: Casein kinase I isoform delta (Homo sapiens) (UniProt P48730); assay: Inhibition of CK1delta (unknown origin) at 1 uM by FRET assay relative to control
[9] = target: Fibroblast growth factor receptor 3 (Homo sapiens) (UniProt P22607); assay: Inhibition of recombinant His-tagged FGFR3 human cytoplasmic domain expressed in baculovirus expression system at 1 uM by FRET assay relative to control; summary of the method: as §2
[10] = target: Dual specificity mitogen-activated protein kinase kinase 6 (Homo sapiens) (UniProt P52564); assay: Inhibition of recombinant human full length His-tagged MKK6 expressed in baculovirus at 1 uM by FRET assay relative to control
[11] = target: Mitogen-activated protein kinase kinase kinase 12 (Mus musculus) (UniProt Q60700); assay: Inhibition of DLK in CD-1 mouse DRG neuron assessed as axonal protection pre-incubated for 2 hrs before NGF deprivation for 16 to 20 hrs by Campenot chamber based fluorescence assay
Summary of the method: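 High-content imaging assay of axon degeneration, with automated quantification of axons. Protection is expressed relative to a positive control in which degeneration was not induced. EC50 was taken from dose-response curves, each point being the average of three independent assays ± SD.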

[12] = target: Aurora kinase A (Homo sapiens) (UniProt O14965); assay: Inhibition of recombinant full length His-tagged human Aurora A expressed in baculovirus expression system at 1 uM by FRET assay relative to control
[13] = target: Nicotinic acetylcholine receptor alpha-1/beta-1/delta/epsilon (Homo sapiens) (UniProt P02708+P11230+Q07001+Q04844); assay: Binding affinity to (alpha1)2beta1deltaepsilon nAChR (unknown origin) receptor at 10 uM relative to control; assay type: protein-complex assay; summary of the method: as §1
[14] = target: Serine/threonine-protein kinase PLK3 (Homo sapiens) (UniProt Q9H4B4); assay: Inhibition of GST-tagged human PLK3 catalytic domain expressed in baculovirus expression system at 1 uM by FRET assay relative to control
[15] = target: Mitogen-activated protein kinase 9 (Homo sapiens, UniProt P45984); assay: Inhibition of recombinant full length His-tagged human JNK2 ([…]) expressed in baculovirus expression system at by FRET assay
[16] = target: Megakaryocyte-associated tyrosine-protein kinase (Homo sapiens) (UniProt P42679); assay: Inhibition of recombinant full length His-tagged human Hyl cytoplasmic domain expressed in Escherichia coli at 1 uM by FRET relative to control
[17] = target: Homeodomain-interacting protein kinase 4 (Homo sapiens) (UniProt Q8NE63); assay: Inhibition of recombinant full length GST-tagged human HIPK4 expressed in baculovirus expression system at 1 uM by FRET relative to control; summary of the method: as §3
[18] = target: High affinity nerve growth factor receptor (Homo sapiens, UniProt P04629); assay: Inhibition of recombinant His-tagged human TrkA cytoplasmic domain (441 to 796 residues) expressed in baculovirus expression system by FRET assay
[19] = target: GABA-A receptor; alpha-1/beta-2/gamma-2 (Homo sapiens) (UniProt P14867+P47870+P18507); assay: Binding affinity to GABA-A alpha1beta2gamma2 receptor (unknown origin) at 10 uM relative to control; assay type: protein-complex assay; summary of the method: as §1
[20] = target: Tyrosine-protein kinase Tec (Homo sapiens) (UniProt P42680); assay: Inhibition of recombinant full length His-tagged human TEC cytoplasmic domain expressed in baculovirus expression system at 1 uM by FRET assay relative to control
[21] = target: Neuronal acetylcholine receptor; alpha4/beta2 (Homo sapiens) (UniProt P17787+P43681); assay: Binding affinity to alpha4beta2 nAChR (unknown origin) receptor at 10 uM relative to control; assay type: protein-complex assay; summary of the method: as §1
[22] = target: Acetylcholinesterase (Homo sapiens) (UniProt P22303); assay: Binding affinity to acetylcholinesterase (unknown origin) at 10 uM relative to control; summary of the method: as §1
[23] = target: Aurora kinase B (Homo sapiens) (UniProt Q96GD4); assay: Inhibition of recombinant full length His-tagged human Aurora B expressed in baculovirus expression system at 1 uM by FRET assay relative to control
[24] = target: Mitogen-activated protein kinase 10 (Homo sapiens, UniProt P53779); assay: Inhibition of recombinant full length GST-tagged human JNK3 expressed in baculovirus expression system at 1 uM by FRET assay relative to control; summary of the method: as §3
[25] = target: Activin receptor type-2B (Homo sapiens) (UniProt Q13705); assay: Inhibition of recombinant GST-tagged human ACVR2B catalytic domain (185 to 488 residues) expressed in baculovirus expression system at 1 uM by FRET assay relative to control
[26] = target: Serine/threonine-protein kinase Nek1 (Homo sapiens) (UniProt Q96PY6); assay: Inhibition of recombinant full length GST-tagged human NEK1 expressed in baculovirus expression system at 1 uM by FRET assay relative to control; summary of the method: as §3
[27] = target: Mitogen-activated protein kinase kinase kinase 5 (Homo sapiens) (UniProt Q99683); assay: Inhibition of recombinant full length GST-tagged human ASK1 expressed in baculovirus expression system at 1 uM by FRET assay relative to control; summary of the method: as §3
Mitogen-activated protein kinase kinase kinase 5 (Homo sapiens), sequence (Q99683 whole entry): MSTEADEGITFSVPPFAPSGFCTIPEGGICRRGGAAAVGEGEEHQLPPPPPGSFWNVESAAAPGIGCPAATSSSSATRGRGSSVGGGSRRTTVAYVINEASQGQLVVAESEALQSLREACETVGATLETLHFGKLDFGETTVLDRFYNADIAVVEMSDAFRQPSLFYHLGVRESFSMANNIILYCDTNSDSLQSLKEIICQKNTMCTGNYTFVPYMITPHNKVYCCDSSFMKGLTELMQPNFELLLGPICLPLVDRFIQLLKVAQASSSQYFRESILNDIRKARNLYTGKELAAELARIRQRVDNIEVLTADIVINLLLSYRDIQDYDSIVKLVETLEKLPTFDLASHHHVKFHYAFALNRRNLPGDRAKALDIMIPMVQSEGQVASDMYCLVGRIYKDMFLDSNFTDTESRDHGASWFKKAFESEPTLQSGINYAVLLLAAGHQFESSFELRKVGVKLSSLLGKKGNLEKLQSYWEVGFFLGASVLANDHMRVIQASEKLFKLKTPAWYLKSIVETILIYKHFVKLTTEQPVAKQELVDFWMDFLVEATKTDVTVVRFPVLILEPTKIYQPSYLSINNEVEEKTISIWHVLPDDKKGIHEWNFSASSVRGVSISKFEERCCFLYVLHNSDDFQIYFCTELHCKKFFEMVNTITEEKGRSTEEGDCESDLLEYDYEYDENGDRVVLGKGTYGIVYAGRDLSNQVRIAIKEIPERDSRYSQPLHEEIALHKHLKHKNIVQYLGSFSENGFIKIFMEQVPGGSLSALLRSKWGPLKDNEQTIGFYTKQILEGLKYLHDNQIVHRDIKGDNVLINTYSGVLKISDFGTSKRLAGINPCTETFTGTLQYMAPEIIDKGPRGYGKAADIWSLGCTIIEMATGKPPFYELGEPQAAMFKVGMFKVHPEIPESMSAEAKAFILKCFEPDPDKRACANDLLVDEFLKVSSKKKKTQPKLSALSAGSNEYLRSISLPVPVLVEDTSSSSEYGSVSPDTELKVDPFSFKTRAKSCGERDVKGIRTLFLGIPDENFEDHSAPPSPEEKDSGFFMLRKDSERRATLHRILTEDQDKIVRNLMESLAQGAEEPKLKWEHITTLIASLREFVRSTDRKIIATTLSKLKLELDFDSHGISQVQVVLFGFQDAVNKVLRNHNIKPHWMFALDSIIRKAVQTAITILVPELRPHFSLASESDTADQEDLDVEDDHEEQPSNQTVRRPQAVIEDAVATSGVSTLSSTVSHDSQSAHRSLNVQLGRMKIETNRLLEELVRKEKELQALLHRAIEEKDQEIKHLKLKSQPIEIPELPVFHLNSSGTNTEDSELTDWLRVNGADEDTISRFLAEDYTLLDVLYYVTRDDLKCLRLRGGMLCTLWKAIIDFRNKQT

High affinity nerve growth factor receptor, sequence (P04629 whole entry, the tested form may be a part): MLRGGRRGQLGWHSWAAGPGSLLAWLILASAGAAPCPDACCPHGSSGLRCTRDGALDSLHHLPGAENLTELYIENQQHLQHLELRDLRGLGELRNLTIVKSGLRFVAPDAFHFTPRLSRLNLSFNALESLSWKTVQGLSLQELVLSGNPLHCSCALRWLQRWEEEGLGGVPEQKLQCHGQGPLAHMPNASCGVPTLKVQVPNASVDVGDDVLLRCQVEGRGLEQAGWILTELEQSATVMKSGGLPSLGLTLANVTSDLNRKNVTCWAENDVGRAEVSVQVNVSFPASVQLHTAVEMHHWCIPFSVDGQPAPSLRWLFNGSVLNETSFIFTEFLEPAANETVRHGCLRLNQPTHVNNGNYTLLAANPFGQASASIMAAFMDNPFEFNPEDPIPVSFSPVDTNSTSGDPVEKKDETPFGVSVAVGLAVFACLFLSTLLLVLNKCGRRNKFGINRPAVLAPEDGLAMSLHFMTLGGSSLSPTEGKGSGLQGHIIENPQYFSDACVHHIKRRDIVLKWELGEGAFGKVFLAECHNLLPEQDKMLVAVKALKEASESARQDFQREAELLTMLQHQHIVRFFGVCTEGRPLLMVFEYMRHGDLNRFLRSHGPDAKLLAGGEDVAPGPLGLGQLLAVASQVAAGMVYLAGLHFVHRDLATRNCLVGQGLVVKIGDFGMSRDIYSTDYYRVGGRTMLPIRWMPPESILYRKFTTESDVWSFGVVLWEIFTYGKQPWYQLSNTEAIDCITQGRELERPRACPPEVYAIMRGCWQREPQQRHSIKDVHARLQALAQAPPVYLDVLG
Muscarinic acetylcholine receptor M2 (Homo sapiens), sequence (P08172 whole entry): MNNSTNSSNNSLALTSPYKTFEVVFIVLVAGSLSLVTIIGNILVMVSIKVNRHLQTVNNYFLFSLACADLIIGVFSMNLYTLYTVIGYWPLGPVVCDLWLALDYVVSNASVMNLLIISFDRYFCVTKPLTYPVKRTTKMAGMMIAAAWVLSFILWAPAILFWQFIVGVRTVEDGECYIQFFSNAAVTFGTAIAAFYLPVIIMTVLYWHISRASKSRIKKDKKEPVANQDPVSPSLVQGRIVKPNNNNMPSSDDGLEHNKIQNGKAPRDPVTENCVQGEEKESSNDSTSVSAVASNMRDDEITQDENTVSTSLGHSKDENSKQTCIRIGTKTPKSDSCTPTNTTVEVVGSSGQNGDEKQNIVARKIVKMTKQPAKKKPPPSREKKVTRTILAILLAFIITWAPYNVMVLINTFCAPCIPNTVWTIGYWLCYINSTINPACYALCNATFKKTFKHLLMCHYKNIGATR
Fibroblast growth factor receptor 3 (Homo sapiens), sequence (P22607 23-806 limits assumed): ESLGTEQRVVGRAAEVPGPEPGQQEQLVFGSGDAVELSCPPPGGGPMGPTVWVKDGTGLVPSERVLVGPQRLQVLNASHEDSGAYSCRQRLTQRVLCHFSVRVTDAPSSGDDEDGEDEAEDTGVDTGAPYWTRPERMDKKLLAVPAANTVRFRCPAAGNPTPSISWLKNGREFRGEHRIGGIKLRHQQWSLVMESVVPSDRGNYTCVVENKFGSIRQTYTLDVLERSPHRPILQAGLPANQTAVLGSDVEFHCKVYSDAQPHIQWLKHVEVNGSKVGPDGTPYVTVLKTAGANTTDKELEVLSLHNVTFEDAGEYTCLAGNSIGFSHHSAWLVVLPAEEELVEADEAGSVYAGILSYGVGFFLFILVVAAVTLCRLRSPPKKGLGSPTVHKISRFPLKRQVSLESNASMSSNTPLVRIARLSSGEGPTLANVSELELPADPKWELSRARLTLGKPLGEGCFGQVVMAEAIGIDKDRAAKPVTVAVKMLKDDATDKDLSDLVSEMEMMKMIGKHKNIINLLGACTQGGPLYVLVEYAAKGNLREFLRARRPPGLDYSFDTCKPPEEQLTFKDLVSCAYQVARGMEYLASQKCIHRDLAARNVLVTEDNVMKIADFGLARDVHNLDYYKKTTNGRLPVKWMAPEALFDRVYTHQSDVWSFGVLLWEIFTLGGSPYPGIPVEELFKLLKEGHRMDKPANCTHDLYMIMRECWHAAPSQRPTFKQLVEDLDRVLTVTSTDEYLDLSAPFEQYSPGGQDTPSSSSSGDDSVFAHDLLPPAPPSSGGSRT
Tyrosine-protein kinase TXK (Homo sapiens), sequence (P42681 whole entry, the tested form may be a part, canonical isoform): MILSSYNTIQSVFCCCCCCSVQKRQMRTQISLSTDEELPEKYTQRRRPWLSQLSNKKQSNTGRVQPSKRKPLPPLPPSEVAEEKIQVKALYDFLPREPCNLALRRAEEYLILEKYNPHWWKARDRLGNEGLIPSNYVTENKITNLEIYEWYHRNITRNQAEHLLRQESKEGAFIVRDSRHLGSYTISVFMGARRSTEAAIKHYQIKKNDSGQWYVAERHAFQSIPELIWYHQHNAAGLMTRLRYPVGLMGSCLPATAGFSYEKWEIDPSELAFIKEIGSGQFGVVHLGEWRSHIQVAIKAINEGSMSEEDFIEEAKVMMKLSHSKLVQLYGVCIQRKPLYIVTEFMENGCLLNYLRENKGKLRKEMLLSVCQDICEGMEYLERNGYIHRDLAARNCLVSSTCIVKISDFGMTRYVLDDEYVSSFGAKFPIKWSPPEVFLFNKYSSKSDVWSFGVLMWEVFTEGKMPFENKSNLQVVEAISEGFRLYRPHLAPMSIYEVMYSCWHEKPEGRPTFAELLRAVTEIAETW
Casein kinase I isoform delta (Homo sapiens), sequence (P48730 whole entry, looked up, the tested form may be a part, canonical isoform): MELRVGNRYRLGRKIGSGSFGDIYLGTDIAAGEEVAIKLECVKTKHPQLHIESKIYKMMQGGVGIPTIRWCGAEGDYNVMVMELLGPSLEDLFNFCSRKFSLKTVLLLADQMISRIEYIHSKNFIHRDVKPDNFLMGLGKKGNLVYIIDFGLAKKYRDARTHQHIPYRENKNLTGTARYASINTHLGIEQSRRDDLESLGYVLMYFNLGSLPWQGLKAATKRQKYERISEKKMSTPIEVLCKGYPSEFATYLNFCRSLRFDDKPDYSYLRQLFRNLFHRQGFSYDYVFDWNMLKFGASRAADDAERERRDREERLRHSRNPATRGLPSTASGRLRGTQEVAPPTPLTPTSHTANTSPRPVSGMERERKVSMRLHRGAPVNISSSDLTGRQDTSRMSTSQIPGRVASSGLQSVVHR
Serine/threonine-protein kinase PLK3 (Homo sapiens), sequence (Q9H4B4 whole entry, looked up, the tested form may be a part): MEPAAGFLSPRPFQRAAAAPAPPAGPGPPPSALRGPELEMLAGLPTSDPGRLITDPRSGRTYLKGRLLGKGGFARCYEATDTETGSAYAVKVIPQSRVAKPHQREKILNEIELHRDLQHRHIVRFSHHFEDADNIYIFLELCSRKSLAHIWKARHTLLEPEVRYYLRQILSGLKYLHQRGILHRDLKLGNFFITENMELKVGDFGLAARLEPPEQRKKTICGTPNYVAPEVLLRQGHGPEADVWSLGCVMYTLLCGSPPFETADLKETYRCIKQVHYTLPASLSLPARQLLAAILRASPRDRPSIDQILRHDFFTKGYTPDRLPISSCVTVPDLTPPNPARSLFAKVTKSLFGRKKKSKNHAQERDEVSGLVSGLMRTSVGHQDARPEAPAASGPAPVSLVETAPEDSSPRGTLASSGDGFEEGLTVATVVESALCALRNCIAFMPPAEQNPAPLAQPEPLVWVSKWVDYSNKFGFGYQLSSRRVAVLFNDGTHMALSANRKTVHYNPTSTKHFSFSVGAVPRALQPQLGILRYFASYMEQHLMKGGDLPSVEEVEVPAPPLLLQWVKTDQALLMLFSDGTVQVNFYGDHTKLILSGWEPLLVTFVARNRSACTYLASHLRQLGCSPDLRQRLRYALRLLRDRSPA

SMILES	Activity [1]	inhibition [2]	inhibition [3]	Activity [4]	inhibition [5]	Activity [6]	inhibition [7]	inhibition [8]	inhibition [9]	inhibition [10]	Activity [11]	inhibition [12]	Activity [13]	inhibition [14]	pIC50 [15]	inhibition [16]	inhibition [17]	pIC50 [18]	Activity [19]	inhibition [20]	other results
CC(C)n1nc(-c2cnc(N)c(OC(F)(F)F)c2)cc1[C@H]1[C@@H]2CN(C3COC3)C[C@@H]21	> 50%	5%	-0.8%	> 50%	11.2%	> 50%	4.7%	10%	-1.8%	10.6%	Dose-dependent effect	16.2%	> 50%	-3.8%	< 5.00	7.5%	40.7%	5.81	> 50%	-1.5%	Activity [21]: > 50%; Activity [22]: > 50%; inhibition [23]: 14.4%; inhibition [24]: 8.6%; inhibition [25]: -0.8%; inhibition [26]: 5.7%; inhibition [27]: -5.3%
Nc1ncc(-c2cc([C@H]3[C@@H]4CN(C5COC5)C[C@@H]43)n(CC3CC3)n2)cc1C(F)(F)F	> 50%	3.3%	-5.4%	> 50%	11.3%	> 50%	25.6%	-0.3%	-9.3%	-0.9%	Dose-dependent effect	27.2%	> 50%	0.6%	< 5.00	0.1%	6.8%	6.42	> 50%	4.8%	Activity [21]: > 50%; Activity [22]: > 50%; inhibition [23]: 7.4%; inhibition [24]: 4.2%; inhibition [25]: -2.1%; inhibition [26]: 3.6%; inhibition [27]: 3.1%
